Legend:
Digitaria sanguinalis [1] = assay: Herbicidal activity against Digitaria sanguinalis (hairy crabgrass) assessed as inhibition of fresh weed plant weights at 600 g ai/ha using pre-emergence treatment protocol under greenhouse conditions relative to untreated control; assay type: functional
Outline: (§1)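 Pre-emergence test in plastic pots kept in a greenhouse at 22-25 °C. Fresh weight of aerial plant parts was measured 20 days later, and percent inhibition calculated relative to water-sprayed controls. Metolachlor served as the positive control. Three replicates were run per concentration.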

Eleusine indica [2] = assay: Herbicidal activity against Eleusine indica assessed as inhibition of fresh weed plant weights at 150 g ai/ha using pre-emergence treatment protocol under greenhouse conditions relative to untreated control; assay type: functional; outline: as §1
Portulaca oleracea [3] = assay: Herbicidal activity against Portulaca oleracea assessed as inhibition of fresh weed plant weights at 800 g ai/ha using pre-emergence treatment protocol under field trials conditions measured 30 days post soil treatment relative to untreated control; assay type: functional; conditions: 720 h
Outline: (§2)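 Field pre-emergence trial. Treatments were applied to the soil surface within 24 h after maize planting, at 300, 400, 600 and 800 g a.i. ha^-1. Fresh weight of aerial plant parts was measured 30 days later, and percent inhibition calculated relative to the water-sprayed control.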

Echinochloa crus-galli [4] = assay: Herbicidal activity against Echinochloa crus-galli (barnyard grass) assessed as inhibition of fresh weed plant weights at 300 g ai/ha using pre-emergence treatment protocol under greenhouse conditions relative to untreated control; assay type: functional; outline: as §1
Echinochloa crus-galli [5] = assay: Herbicidal activity against Echinochloa crus-galli (barnyard grass) assessed as inhibition of shoot growth at […] measured 7 days post treatment; assay type: functional; set-up: dose or concentration left out as unconfirmed; conditions: 168 h, read-out: GI
Echinochloa crus-galli [6] = assay: Herbicidal activity against Echinochloa crus-galli (barnyard grass) assessed as inhibition of fresh weed plant weights at 600 g ai/ha using pre-emergence treatment protocol under greenhouse conditions relative to untreated control; assay type: functional; outline: as §1
Digitaria sanguinalis [7] = assay: Herbicidal activity against Digitaria sanguinalis (hairy crabgrass) assessed as inhibition of fresh weed plant weights at 400 g ai/ha using pre-emergence treatment protocol under field trials conditions measured 30 days post soil treatment relative to untreated control; assay type: functional; conditions: 720 h; outline: as §2
Digitaria sanguinalis [8] = assay: Herbicidal activity against Digitaria sanguinalis (hairy crabgrass) assessed as inhibition of fresh weed plant weights at 300 g ai/ha using pre-emergence treatment protocol under greenhouse conditions relative to untreated control; assay type: functional; outline: as §1
Digitaria sanguinalis [9] = assay: Herbicidal activity against Digitaria sanguinalis (hairy crabgrass) assessed as inhibition of fresh weed plant weights at 300 g ai/ha using pre-emergence treatment protocol under field trials conditions measured 30 days post soil treatment relative to untreated control; assay type: functional; conditions: 720 h; outline: as §2
[10] = system: Brassica rapa subsp. oleifera; assay: Toxicity against Brassica rapa subsp. oleifera var. JING GUAN 1 assessed as inhibition of fresh weed plant weights at 150 g ai/ha using pre-emergence treatment protocol under greenhouse conditions relative to untreated control; assay type: organism-based; conditions: in vivo, other; outline: as §1
Portulaca oleracea [11] = assay: Herbicidal activity against Portulaca oleracea assessed as inhibition of shoot growth at […] measured 7 days post treatment; assay type: functional; conditions: 168 h, read-out: GI
Outline: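 Petri-dish agar assay. A 10 g/L stock of compound in acetone was mixed into molten agar; the untreated control was agar without compound. Seeds were placed on the agar surface and the cups were covered with glass lids. Incubation was 25 ± 1 °C, 50-55% RH, 12 h light/12 h dark, for 7 days. Root and shoot lengths were measured and growth inhibition calculated against the control, in three replicates.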

Digitaria sanguinalis [12] = assay: Herbicidal activity against Digitaria sanguinalis (hairy crabgrass) assessed as inhibition of fresh weed plant weights at 600 g ai/ha using pre-emergence treatment protocol under field trials conditions measured 30 days post soil treatment relative to untreated control; assay type: functional; conditions: 720 h; outline: as §2
Echinochloa crus-galli [13] = assay: Herbicidal activity against Echinochloa crus-galli (barnyard grass) assessed as inhibition of fresh weed plant weights at 800 g ai/ha using pre-emergence treatment protocol under field trials conditions measured 30 days post soil treatment relative to untreated control; assay type: functional; conditions: 720 h; outline: as §2
Portulaca oleracea [14] = assay: Herbicidal activity against Portulaca oleracea assessed as inhibition of fresh weed plant weights at 300 g ai/ha using pre-emergence treatment protocol under greenhouse conditions relative to untreated control; assay type: functional; outline: as §1
Portulaca oleracea [15] = assay: Herbicidal activity against Portulaca oleracea assessed as inhibition of fresh weed plant weights at 600 g ai/ha using pre-emergence treatment protocol under field trials conditions measured 30 days post soil treatment relative to untreated control; assay type: functional; conditions: 720 h; outline: as §2
Eleusine indica [16] = assay: Herbicidal activity against Eleusine indica assessed as inhibition of fresh weed plant weights at 800 g ai/ha using pre-emergence treatment protocol under field trials conditions measured 30 days post soil treatment relative to untreated control; assay type: functional; conditions: 720 h; outline: as §2
Echinochloa crus-galli [17] = assay: Herbicidal activity against Echinochloa crus-galli (barnyard grass) assessed as inhibition of fresh weed plant weights at 400 g ai/ha using pre-emergence treatment protocol under field trials conditions measured 30 days post soil treatment relative to untreated control; assay type: functional; conditions: 720 h; outline: as §2
Portulaca oleracea [18] = assay: Herbicidal activity against Portulaca oleracea assessed as inhibition of fresh weed plant weights at 600 g ai/ha using pre-emergence treatment protocol under greenhouse conditions relative to untreated control; assay type: functional; outline: as §1
Portulaca oleracea [19] = assay: Herbicidal activity against Portulaca oleracea assessed as inhibition of fresh weed plant weights at 400 g ai/ha using pre-emergence treatment protocol under field trials conditions measured 30 days post soil treatment relative to untreated control; assay type: functional; conditions: 720 h; outline: as §2
Echinochloa crus-galli [20] = assay: Herbicidal activity against Echinochloa crus-galli (barnyard grass) assessed as inhibition of fresh weed plant weights at 300 g ai/ha using pre-emergence treatment protocol under field trials conditions measured 30 days post soil treatment relative to untreated control; assay type: functional; conditions: 720 h; outline: as §2
Echinochloa crus-galli [21] = assay: Herbicidal activity against Echinochloa crus-galli (barnyard grass) assessed as inhibition of root growth at […] measured 7 days post treatment; assay type: functional; set-up: dose or concentration left out as unconfirmed; conditions: 168 h, read-out: GI
Echinochloa crus-galli [22] = assay: Herbicidal activity against Echinochloa crus-galli (barnyard grass) assessed as inhibition of fresh weed plant weights at 150 g ai/ha using pre-emergence treatment protocol under greenhouse conditions relative to untreated control; assay type: functional; outline: as §1
Convolvulus arvensis [23] = assay: Herbicidal activity against Convolvulus arvensis assessed as inhibition of fresh weed plant weights at 400 g ai/ha using pre-emergence treatment protocol under field trials conditions measured 30 days post soil treatment relative to untreated control; assay type: functional; conditions: 720 h; outline: as §2
Zea mays [24] = assay: Toxicity against Zea mays var. SHEN DAN 17 (maize) assessed induction of crop injury at 600 g ai/ha using pre-emergence treatment protocol under field trials conditions measured 30 days post soil treatment; assay type: organism-based; conditions: in vivo, other, 720 h
Outline: (§3)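 Pre-emergence application to soil surface within 24 h after maize planting, at 300, 400, 600 or 800 g a.i. ha^-1. Fresh weight of aerial plant parts measured 30 days later; percentage inhibition calculated relative to water-sprayed control.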

Echinochloa crus-galli [25] = assay: Herbicidal activity against Echinochloa crus-galli (barnyard grass) assessed as inhibition of fresh weed plant weights at 600 g ai/ha using pre-emergence treatment protocol under field trials conditions measured 30 days post soil treatment relative to untreated control; assay type: functional; conditions: 720 h; outline: as §2
Convolvulus arvensis [26] = assay: Herbicidal activity against Convolvulus arvensis assessed as inhibition of fresh weed plant weights at 600 g ai/ha using pre-emergence treatment protocol under field trials conditions measured 30 days post soil treatment relative to untreated control; assay type: functional; conditions: 720 h; outline: as §2
Zea mays [27] = assay: Toxicity against Zea mays var. SHEN DAN 17 (maize) assessed induction of crop injury at 300 g ai/ha using pre-emergence treatment protocol under field trials conditions measured 30 days post soil treatment; assay type: organism-based; conditions: in vivo, other, 720 h; outline: as §3
Eleusine indica [28] = assay: Herbicidal activity against Eleusine indica assessed as inhibition of fresh weed plant weights at 600 g ai/ha using pre-emergence treatment protocol under greenhouse conditions relative to untreated control; assay type: functional; outline: as §1
Eleusine indica [29] = assay: Herbicidal activity against Eleusine indica assessed as inhibition of fresh weed plant weights at 300 g ai/ha using pre-emergence treatment protocol under greenhouse conditions relative to untreated control; assay type: functional; outline: as §1

## Cc1nn(CC(F)(F)F)c(CS(=O)(=O)C2=NOC(C)(C)C2)c1Cl
Digitaria sanguinalis [1]
  inhibition at 600 g/ha: 100%
Eleusine indica [2]
  inhibition at 150 g/ha: 97%
Portulaca oleracea [3]
  inhibition at 800 g/ha: 100%
Echinochloa crus-galli [4]
  inhibition at 300 g/ha: 100%
Echinochloa crus-galli [5]
  inhibition of growth: 84%
Echinochloa crus-galli [6]
  inhibition at 600 g/ha: 100%
Digitaria sanguinalis [7]
  inhibition at 400 g/ha: 98%
Digitaria sanguinalis [8]
  inhibition at 300 g/ha: 97%
Digitaria sanguinalis [9]
  inhibition at 300 g/ha: 95%
[10]
  inhibition (INH): 7%
Portulaca oleracea [11]
  inhibition of growth at 100000 µg/mL: 54%
Digitaria sanguinalis [12]
  inhibition at 600 g/ha: 100%
Echinochloa crus-galli [13]
  inhibition at 800 g/ha: 100%
Portulaca oleracea [14]
  inhibition at 300 g/ha: 97%
Portulaca oleracea [15]
  inhibition at 600 g/ha: 95%
Eleusine indica [16]
  inhibition at 800 g/ha: 99%
Echinochloa crus-galli [17]
  inhibition at 400 g/ha: 100%
Portulaca oleracea [18]
  inhibition at 600 g/ha: 99%
Portulaca oleracea [19]
  inhibition at 400 g/ha: 85%
Echinochloa crus-galli [20]
  inhibition at 300 g/ha: 100%
Echinochloa crus-galli [21]
  inhibition of growth: 62%
Echinochloa crus-galli [22]
  inhibition at 150 g/ha: 100%
Convolvulus arvensis [23]
  inhibition at 400 g/ha: 16%
Zea mays [24]
  Activity: 0%
Echinochloa crus-galli [25]
  inhibition at 600 g/ha: 100%
Convolvulus arvensis [26]
  inhibition at 600 g/ha: 27%
Zea mays [27]
  Activity: 0%
Eleusine indica [28]
  inhibition at 600 g/ha: 100%
Eleusine indica [29]
  inhibition at 300 g/ha: 99%
